Test [1] has as its system Fusarium culmorum. Briefly: Fungicidal activity against Fusarium culmorum CCM 172 at […] after 48 hrs by agar diffusion assay. The note with it: 0.4 mg/disk. The test is classed as functional, organism-based. Put shortly:
(§1)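 Fungi were grown 7 days at 28 °C on PDA, then suspended in 0.05% Tween 80 in sterile water to about 10^6 conidia/mL. 1 mL was mixed into 15 mL PDA. After setting, four 0.5 cm paper disks impregnated with test product were added. Controls were solvent-only disks and benomyl disks, dosed per fungus. The read-out was the no-growth inhibition zone (mm), as the mean ± SE of three independent experiments.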
In general terms: Agar diffusion results depend on both activity and mobility in agar.

The subject of test [2] is Geotrichum candidum. Kind of test: Fungicidal activity against Geotrichum candidum CCM 245 at 0.4 mg/disk after 48 hrs by agar diffusion assay. It is filed as functional, organism-based. The method, boiled down: as §1
In another test the test system is Salmonella typhi. Kind of test: Bactericidal activity against Salmonella typhi CECT 409 at 0.3 mg/disk after 24 hrs by agar diffusion assay. It is filed as functional, organism-based. The note with it: Salmonella enterica subsp. enterica serovar Typhi. Put shortly:
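Bacteria from 24-h slant cultures reactivated in Nutrient Broth for 24 h at 28 or 37 °C depending on strain. 1 mL of suspension was placed in a plate and overlaid with 15 mL Plate Count Agar. After solidification, five paper disks loaded with compound were applied. Plates were incubated 24 h in the dark at 28 or 37 °C depending on strain.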

Test [3] relates to Pectobacterium carotovorum. Briefly: Bactericidal activity against Erwinia carotovora CECT 225 at 0.3 mg/disk after 24 hrs by agar diffusion assay. It is filed as functional, organism-based. Put shortly:
(§2)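 Each bacterium, kept as 24-h cultures on solid-medium slants, was reactivated in Nutrient Broth for 24 h at 28 or 37 °C depending on species. 1 mL of this suspension was plated and overlaid with 15 mL Plate Count Agar. Once the agar solidified, five paper disks loaded with test product were applied. Plates were incubated 24 h in the dark at 28 or 37 °C by species.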

In test [4] the test system is Aspergillus parasiticus. Briefly: Fungicidal activity against Aspergillus parasiticus CECT 2681 at 0.4 mg/disk after 48 hrs by agar diffusion assay. It is filed as functional, organism-based. Put shortly:
as §1

In the next test the test system is Bacillus cereus. Briefly: Bactericidal activity against Bacillus cereus CECT 148 at 0.3 mg/disk after 24 hrs by agar diffusion assay. The test is classed as functional, organism-based. Put shortly: as §2
Test [5] concerns Trichoderma viride. Briefly: Fungicidal activity against Trichoderma viride CECT 2423 at 0.4 mg/disk after 48 hrs by agar diffusion assay. The test is classed as functional, organism-based. Put shortly:
as §1

For another test, the system named is Enterococcus faecalis. Briefly: Bactericidal activity against Enterococcus faecalis CECT 481 at 0.3 mg/disk after 24 hrs by agar diffusion assay. The test is classed as functional, organism-based. Put shortly:
as §2

The test system of another test is Staphylococcus aureus. Kind of test: Bactericidal activity against Staphylococcus aureus CECT 86 at 0.3 mg/disk after 24 hrs by agar diffusion assay. The test is classed as functional, organism-based. Put shortly: as §2
For test [6], the system named is Escherichia coli. Briefly: Bactericidal activity against Escherichia coli CECT 405 at 0.3 mg/disk after 24 hrs by agar diffusion assay. It is filed as functional, organism-based. Put shortly: as §2
Test [7] concerns Escherichia coli. Kind of test: Bactericidal activity against Escherichia coli CECT 100 at 0.3 mg/disk after 24 hrs by agar diffusion assay. It is filed as functional, organism-based. Put shortly:
as §2

In test [8] the test system is Phytophthora citrophthora. Briefly: Fungicidal activity against Phytophthora citrophthora CECT 2353 at 0.4 mg/disk after 48 hrs by agar diffusion assay. The test is classed as functional, organism-based. Put shortly: as §1
Test [9] concerns Fusarium culmorum. Kind of test: Fungicidal activity against Fusarium culmorum CCM 172 at 0.2 mg/disk after 48 hrs by agar diffusion assay. The test is classed as functional. The method, boiled down:
as §1

The test system of test [10] is Aspergillus parasiticus. Briefly: Fungicidal activity against Aspergillus parasiticus CECT 2681 at 20 ug/disk after 48 hrs by agar diffusion assay. The test is classed as functional. The note with it: CECT 2681, 48 h, read-out: IZ. The method, boiled down: (§3)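 Fungi were grown on PDA for 7 days at 28 °C and suspended in 0.05% Tween 80 to about 10^6 conidia/mL. 1 mL was mixed into 15 mL PDA. Four 0.5 cm paper disks carrying compound were placed on the set agar. Solvent-only disks served as negative control. The inhibition zone (mm) around each disk was measured. Values are the mean of three independent experiments.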

In test [11] the test system is Geotrichum candidum. Kind of test: Fungicidal activity against Geotrichum candidum CCM 245 at 0.2 mg/disk after 48 hrs by agar diffusion assay. The test is classed as functional. Put shortly:
as §1

Test [12] has as its system Trichoderma viride. Briefly: Fungicidal activity against Trichoderma viride CECT 2423 at 20 ug/disk after 48 hrs by agar diffusion assay. It is filed as functional. The note with it: CECT 2423, 48 h, read-out: IZ. The method, boiled down: as §3
For test [13], the system named is Phytophthora citrophthora. Kind of test: Fungicidal activity against Phytophthora citrophthora CECT 2353 at 30 ug/disk after 48 hrs by agar diffusion assay. The test is classed as functional. To be noted: CECT 2353, 48 h, read-out: IZ. Put shortly: as §3

Activity calls are given as the source filed them. The rule behind the calls is not given here.

Regarding `COc1cc2c(cc1OC)C1CCC(=O)N1CC2` (configuration not stated), the outcome (with Fusarium culmorum [1]; in the test with Geotrichum candidum [2]; in the test with Aspergillus parasiticus [4]; in the test on Trichoderma viride [5]; in [8]) was inactive. Further, the result (in the test with Salmonella typhi; in [3]; in the test with Bacillus cereus; with Enterococcus faecalis; with Staphylococcus aureus; in the test on Escherichia coli [6]) was Active. Besides, the result in the test on Escherichia coli [7] was Active.
Take `CCCCNC(=O)n1c(NC(=O)OC)nc2ccccc21` [BENOMYL]: the “inhibition zone (IZ)” value is 27.66 mm in the test with Fusarium culmorum [9] and 0 mm in the test with Geotrichum candidum [11]. Further, the zone of inhibition at 20 µg/disc in the test on Aspergillus parasiticus [10] and in the test with Trichoderma viride [12] was 29.3 mm throughout. Also, the zone of inhibition at 30 µg/disc in [13] stood at 44.3 mm.

(Values after ChEMBL document CHEMBL2157981, “Synthesis of new antimicrobial pyrrolo[2,1-a]isoquinolin-3-ones” (2012).)
